Assay [1] concerns Canis familiaris. Nature of the assay: Inhibition of PAF-induced platelet aggregation in whole blood obtained after 4 hr from dog injected with an intravenous dose of 1 mg/Kg of compound. In kind it is functional, Canis lupus familiaris. The procedure, abridged:
(§1)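 Male Beagle dogs (8-12 kg) dosed once at 1 mg/kg iv. Venous blood drawn before dosing and at 4 and 6 h, anticoagulated with 3.8% citrate (1:9) and diluted 1:1 in saline.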

For assay [2], the system named is Mus musculus. The assay can be described thus: Dosage required to inhibit PAF-induced mortality in mice by 50% through intravenous route. The following applies: read-out: ID50 (the source's name). In kind it is functional. The procedure, abridged: (§2)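 Male Swiss mice, 22-26 g, groups of 10. Test article given iv (10 mL/kg, saline vehicle) 5 min before, or po (20 mL/kg, 1% Tween 80) 60 min before, tail-vein C-18-PAF 100 µg/kg plus propranolol 1 mg/kg. Mortality scored 2 h after PAF; % inhibition vs vehicle controls. ID50 by linear regression, ≥4 points.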

For assay [3], the species on record is Oryctolagus cuniculus. The assay can be described thus: Concentration required to inhibit PAF-induced maximum platelet aggregation in rabbit platelet-rich plasma. In kind it is functional. In a few lines: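 PRP prepared by centrifugation at 250g, 10 min, 4 °C, and diluted with platelet-poor plasma (3000g, 10 min) to 3.5 × 10⁵ platelets/mm³. Aggregation triggered by C-18-PAF at 1.5 × 10^-8 M and read on a dual-channel aggregometer. IC50 from linear regression of at least four points, each the mean of one to three independent experiments.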

Assay [4] deals with Mus musculus. The assay can be described thus: Percentage of inhibition by the compound against PAF-induced mortality in mice 7 hr after intravenous administration of 1 mg/Kg. In kind it is functional. The procedure, abridged: (§3)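 Male Swiss mice given single 1 mg/kg iv dose at time 0. C-18-PAF 100 µg/kg plus propranolol 1 mg/kg injected by lateral tail vein at later times (10-40 mice/time). Deaths scored 2 h after PAF. Percentage inhibition of mortality vs vehicle (saline) controls recorded at each time.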

For assay [5], the system named is Mus musculus. Nature of the assay: Dosage required to inhibit PAF-induced mortality in mice by 50% through oral administration. In kind it is functional. The following applies: read-out: ID50 (the source's name). In a few lines:
as §2

Assay [6] has as its system Canis familiaris. The assay can be described thus: Inhibition of PAF-induced platelet aggregation in whole blood obtained after 6 hr from dog injected with an intravenous dose of 1 mg/Kg of compound. In kind it is functional, Canis lupus familiaris. The procedure, abridged:
as §1

The subject of assay [7] is Mus musculus. Nature of the assay: Percentage of inhibition by the compound against PAF-induced mortality in mice 5 hr after intravenous administration of 1 mg/Kg. The assay is classed as functional. The procedure, abridged:
as §3

Assay [8] deals with Rattus norvegicus. Nature of the assay: Dose required to reduce the lowering of the arterial blood pressure caused by PAF by 50% after intravenous administration in rats. In kind it is functional. The following applies: read-out: ID50 (the source's name). The procedure, abridged: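 Rats with both femoral veins catheterized, one for test compound and one for PAF (0.5 µg/kg). Compound given iv in saline (1 mL/kg) 3 min before PAF. Blood pressure monitored; % inhibition of hypotension calculated versus controls. ID50 from linear regression of at least four doses, each the mean of two or more independent experiments.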

Assay [9] relates to Mus musculus. The assay can be described thus: Percentage of inhibition by the compound against PAF-induced mortality in mice 3 hr after intravenous administration of 1 mg/Kg. The assay is classed as functional. The procedure, abridged:
as §3

Molecules are shown by their SMILES.

A word on the Inhibition: it is how much of the control response was suppressed. A higher Inhibition goes with a strong effect. For orientation: IC50 means the point on the concentration scale where inhibition reaches its midpoint. A low value points to greater potency in that assay. By inhibition in vivo is commonly meant the change of the read-out against control, counted positive when it falls. A low value points to a response near the control.

Turning to `Cc1nc2cnccc2n1CC1CCN(C(=O)N[C@H](C)c2ccccc2)CC1`, the Inhibition in assay [1] was 100%; in assay [6], 77%. The ED50 stood at 0.0047 mg/kg in [2] and 1 mg/kg in assay [5]. For the same molecule, the midpoint of inhibition in assay [3], the IC50, lay at 0.013 µM. In addition, the inhibition in vivo at 1 mg/kg in assay [4] was 22%; in [7], 56%.
On to `Cc1nc2cnccc2n1CC1CCN(C(=O)NC2(c3ccccc3)CC2)CC1`, for which the ED50 in [2] amounted to 0.002 mg/kg; in assay [5], 0.3 mg/kg. In assay [3], this molecule came in with an IC50 of 0.017 µM.
`COc1ccccc1CCC(=O)N1CCC(Cn2c(C)nc3cnccc32)CC1`: the ED50 in assay [2] is 0.0033 mg/kg; in assay [8] it was 0.045 mg/kg; in assay [5] it was > 1 mg/kg. The molecule also had an IC50 in assay [3] of 0.015 µM.
Take `CCCC(CC(=O)N1CCC(Cn2c(C)nc3cnccc32)CC1)c1ccccc1` (centres undefined): the ED50 was 0.01 mg/kg in [2] and 1 mg/kg in assay [5]. This molecule also came in with an IC50 in assay [3] of 0.011 µM.
`CCOC(=O)[C@H](CC(C)C)N(C)S(=O)(=O)c1ccc(Cn2c(C)nc3cnccc32)cc1` [LEXIPAFANT]: the Inhibition in assay [1] and in assay [6] was 100% in each case. Besides, the ED50 came out at 0.0021 mg/kg in assay [2], 0.0037 mg/kg in assay [8] and 0.11 mg/kg in [5]. Besides, the concentration for half-maximal inhibition (IC50) in assay [3] came out at 0.0036 µM. In addition, the inhibition in vivo at 1 mg/kg was determined as 56% in [4], 100% in assay [9] and 95% in assay [7].
Consider `CCOC(=O)[C@H](CC(C)C)NC(=O)N1CCC(Cn2c(C)nc3cnccc32)CC1`, for which the ED50 in assay [2] was 0.0027 mg/kg; in assay [8], 0.03 mg/kg; in assay [5] it was > 1 mg/kg. Moreover, in assay [3], the midpoint of inhibition, the IC50, lay at 0.012 µM.
In the case of `COC/C(=C\C(=O)N1CCC(Cn2c(C)nc3cnccc32)CC1)c1ccccc1`, the ED50 was 0.0079 mg/kg in assay [2], 0.022 mg/kg in [8] and > 1 mg/kg in [5]. This molecule also yielded an IC50 in [3] of 0.018 µM.
For `COC(=O)NC(CC(=O)N1CCN(C(C#N)c2cccnc2C)CC1)c1ccccc1` (centres undefined) the same measures were 0.0055 mg/kg, 0.015 mg/kg, 0.044 mg/kg and 0.041 µM.
On to `Cc1nc2cnccc2n1CC1CCN(C(=O)CC(c2ccccc2)c2ccccc2)CC1`, for which the Inhibition in assay [1] and in assay [6] was 100% each time. In addition, the ED50 was 0.0008 mg/kg in assay [2] and 0.092 mg/kg in assay [5]. Besides, the IC50 in assay [3] came out at 0.0076 µM. Besides, the inhibition in vivo at 1 mg/kg in assay [4], in assay [9] and in assay [7] was 100% throughout.
In assay [3], `N#CC(c1cccnc1)C1CCN(C(=O)CNC(c2ccccc2)c2ccccc2)CC1` (centres undefined) yielded an IC50 of 0.024 µM. The ED50 amounted to 0.03 mg/kg in assay [8] and 2.6 mg/kg in assay [5].
For the molecule `COc1ccccc1N(C)CC(=O)N1CCC(Cn2c(C)nc3cnccc32)CC1`, the Inhibition is 100% in assay [1] and 87% in assay [6]. Further, the results for the ED50 in [2], in assay [8] and in [5] were 0.0066 mg/kg, 0.063 mg/kg and > 1 mg/kg, respectively. The molecule also gave a half-maximal inhibitory concentration (IC50) in [3] of 0.014 µM. Further, the inhibition in vivo at 1 mg/kg in assay [4] came to 70%; in [7] it was 90%.
With `CCOC(=O)[C@H](NC(=O)N1CCC(Cn2c(C)nc3cnccc32)CC1)c1ccccc1`, the values for the ED50 in [2], in assay [8] and in assay [5] were 0.02 mg/kg, 0.069 mg/kg and > 1 mg/kg, respectively. In assay [3], the midpoint of inhibition, the IC50, lay at 0.15 µM.
As to `Cc1nc2cnccc2n1CC1CCN(C(=O)CC(C)(O)c2ccccc2)CC1` (centres undefined), the Inhibition in assay [1] was determined as 59%; in assay [6] it was 43%. In addition, the values for the ED50 in assay [2] and in [5] were 0.0029 mg/kg and 1 mg/kg, respectively. For the same molecule, the IC50 in assay [3] is 0.0069 µM. Besides, the inhibition in vivo at 1 mg/kg in assay [4] worked out at 60%; in assay [7] it was 80%.
For `Cc1nc2cnccc2n1CC1CCN(C(=O)CC(O)(c2ccccc2)C(F)(F)F)CC1` (centres undefined), the ED50 turned out to be 0.0029 mg/kg in assay [2] and 0.032 mg/kg in assay [5]. Also, the concentration for half-maximal inhibition (IC50) in assay [3] was 0.036 µM. Further, the inhibition in vivo at 1 mg/kg in assay [4] is 70%; in assay [7] it was 90%.
Consider `Cc1nc2cnccc2n1CC1CCN(C(=O)CCc2ccccc2)CC1`, for which the ED50 was 0.013 mg/kg in assay [2], > 5 mg/kg in assay [8] and > 1 mg/kg in [5]. In [3], this molecule showed an IC50 of 0.06 µM.
For the molecule `Cc1nc2cnccc2n1CC1CCN(C(=O)CC(O)(c2ccccc2)c2ccccc2)CC1`, the ED50 in assay [2] was determined as 0.03 mg/kg; in assay [8], 0.013 mg/kg; in assay [5], 0.03 mg/kg. In [3], it took 0.64 µM to reach half-maximal inhibition (IC50).
Take `Cc1nc2cnccc2n1CC1CCN(C(=O)CNC(c2ccccc2)c2ccccc2)CC1`: the ED50 worked out at 0.0041 mg/kg in [2], 0.067 mg/kg in assay [8] and 1 mg/kg in assay [5]. The molecule also returned an IC50 in assay [3] of 0.013 µM.
For `Cc1nc2cnccc2n1CC1CCN(C(=O)NC(c2ccccc2)c2ccccc2)CC1`, in that order: > 0.03 mg/kg, 0.14 mg/kg, > 1 mg/kg and 0.0081 µM.
Consider `Cc1nc2cnccc2n1CC1CCN(C(=O)CC(C)c2ccccc2)CC1` (centres undefined), for which the ED50 in assay [2] was 0.003 mg/kg; in assay [5], 1 mg/kg. The molecule further displayed an IC50 in assay [3] of 0.012 µM.
Turning to `COC(=O)NC(CC(=O)N1CCC(Cn2c(C)nc3cnccc32)CC1)c1ccccc1` (centres undefined), the values for the ED50 in assay [2], in [8] and in assay [5] were 0.0027 mg/kg, 0.035 mg/kg and 0.1 mg/kg, respectively. In [3], this molecule showed an IC50 of 0.012 µM.
Molecule `Cc1nc2cnccc2n1C1CCN(C(=O)CC(c2ccccc2)c2ccccc2)CC1` registered an IC50 in assay [3] of 0.1 µM. Besides, the ED50 is 0.41 mg/kg in [8] and > 3 mg/kg in assay [5].
`Cc1nc2cnccc2n1CC1CCN(C(=O)CC(C)(C)c2ccccc2)CC1`: the Inhibition in assay [1] and in [6] was 100% each time. The ED50 in [2] is 0.0027 mg/kg; in assay [5], 1 mg/kg. In [3], the IC50 came out at 0.0067 µM. The inhibition in vivo at 1 mg/kg in assay [4] came out at 50%; in [7], 88%.
In the case of `Cc1nc2cnccc2n1CC1CCN(C(=O)OCC2(c3ccccc3)CC2)CC1`, the ED50 was 0.012 mg/kg in assay [2] and > 1 mg/kg in assay [5]. In assay [3], this molecule registered an IC50 of 0.035 µM.
Consider `Cc1nc2cnccc2n1CC1CCN(C(=O)C=C(c2ccccc2)c2ccccc2)CC1`, for which the ED50 is 0.0037 mg/kg in [2], 0.011 mg/kg in [8] and > 1 mg/kg in assay [5]. This molecule also registered an IC50 in [3] of 0.24 µM.
In turn, `Cc1ncccc1C(C#N)N1CCN(C(=O)CNC(c2ccccc2)c2ccccc2)CC1` (centres undefined) registered an Inhibition in assay [1] of 39%. Also, the ED50 in assay [2] is 0.009 mg/kg; in assay [8], 0.021 mg/kg; in assay [5], 0.3 mg/kg. In assay [3], this molecule gave a half-maximal inhibitory concentration (IC50) of 0.04 µM. The inhibition in vivo at 1 mg/kg in assay [9] was found to be 30%; in assay [7], 15%.
In [3], `COC(=O)NC(CC(=O)N1CCC(n2c(C)nc3cnccc32)CC1)c1ccccc1` (centres undefined) displayed an IC50 of 1.3 µM. Further, the ED50 in assay [8] is 0.56 mg/kg.
`Cc1nc2cnccc2n1CC1CCN(C(=O)CN(C)c2ccccc2)CC1`: the ED50 in assay [2] was > 0.03 mg/kg; in [8], 0.31 mg/kg; in assay [5], > 1 mg/kg. Further, in assay [3], half-maximal inhibition (IC50) required 0.023 µM.
On to `CCOC[C@@H](NC(=O)N1CCC(Cn2c(C)nc3cnccc32)CC1)c1ccccc1`, for which the ED50 was 0.01 mg/kg in [2] and 1 mg/kg in [5]. Besides, inhibition in assay [3] was half-maximal at 0.017 µM (IC50).

Source of the values: ChEMBL document CHEMBL1129690, “Design, synthesis, and structure-activity relationship studies of novel 1-[(1-acyl-4-piperidyl)methyl]-1H-2- methylimidazo[4,5-c]pyridine derivatives as potent, orally active platelet-activating factor antagonists” (J Med Chem, 1996).
